According to ChEMBL document CHEMBL1148959, “Annoglabayin, a novel dimeric kaurane diterpenoid, and apoptosis in Hep G2 cells of annomontacin from the fruits of Annona glabra” (2004):

Columns and labels:
Assay type in all cases: functional
[1] = system: HepG2; test: Cell cycle arrest in human HepG2 cells assessed as accumulation at S phase at 50 uM after 24 hrs using propidium iodide staining by FACS
Method in brief: (§1)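 Hep G2 cells seeded at 5 × 10^5 per 60 mm dish 48 h ahead in DMEM with 10% FCS and antibiotics. Exposed 24 h; compound from DMSO stock diluted in medium. Adherent and floating cells pooled, fixed in PBS-MeOH (1:2) at 4 °C ≥18 h, then stained 30 min at room temperature in the dark with 50 µg/mL PI plus 50 µg/mL RNaseA. Flow cytometry at 488 nm excitation, emission >580 nm, doublets gated out; subG1 taken as the subdiploid fraction.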

[2] = system: HepG2; test: Cell cycle arrest in human HepG2 cells assessed as accumulation at subG1 phase at 50 uM after 24 hrs using propidium iodide staining by FACS; method in brief: as §1
[3] = system: HepG2; test: Cell cycle arrest in human HepG2 cells assessed as accumulation at subG1 phase at 100 uM after 24 hrs using propidium iodide staining by FACS; method in brief: as §1
[4] = system: HepG2; test: Effect on morphology in human HepG2 cells assessed as low cellular shape change at 100 uM after 9 hrs by FACS
Method in brief: (§2)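 Hep G2 cells in DMEM/10% FCS were treated with or without 100 µM for 3, 6, 9 or 24 h, then trypsinized. Forward scatter (size) and side scatter (granularity) were read by flow cytometry. Normal versus low shape change was expressed as a percentage after gating out cellular debris. At least three runs; a representative run is shown.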

[5] = system: HepG2; test: Cell cycle arrest in human HepG2 cells assessed as accumulation at G2M phase at 25 uM after 24 hrs using propidium iodide staining by FACS; method in brief: as §1
[6] = system: HepG2; test: Induction of early apoptosis in human HepG2 cells assessed as number of cells with decreased mitochondrial transmembrane potential at 100 uM after 9 hrs using rhodamine 123 staining by FACS
Method in brief: (§3)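 Hep G2 cells seeded 5 × 105 per 60 mm dish 48 h ahead in DMEM with 10% FCS, penicillin, streptomycin and amphotericin B. Compound diluted into medium from a 200 mM DMSO stock and applied for 3, 6, 9 or 24 h; untreated cells as control. Medium then replaced with 5 µM rhodamine 123 for 30 min in the dark. Cells trypsinized and mean rhodamine 123 fluorescence read by flow cytometry. Run at least three times, with a representative experiment shown.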

[7] = system: HepG2; test: Cell cycle arrest in human HepG2 cells assessed as accumulation at S phase at 100 uM after 24 hrs using propidium iodide staining by FACS; method in brief: as §1
[8] = system: HepG2; test: Cell cycle arrest in human HepG2 cells assessed as accumulation at subG1 phase at 25 uM after 24 hrs using propidium iodide staining by FACS; method in brief: as §1
[9] = system: HepG2; test: Effect on morphology in human HepG2 cells assessed as low cellular shape change at 100 uM after 6 hrs by FACS; method in brief: as §2
[10] = system: HepG2; test: Cell cycle arrest in human HepG2 cells assessed as accumulation at G2M phase at 75 uM after 24 hrs using propidium iodide staining by FACS; method in brief: as §1
[11] = system: HepG2; test: Effect on morphology in human HepG2 cells assessed as low cellular shape change at 100 uM after 24 hrs by FACS; method in brief: as §2
[12] = system: HepG2; test: Cell cycle arrest in human HepG2 cells assessed as accumulation at G1 phase at 25 uM after 24 hrs using propidium iodide staining by FACS; method in brief: as §1
[13] = system: HepG2; test: Induction of apoptosis in human HepG2 cells assessed as cellular membrane damage at 100 uM after 3 hrs using propidium iodide staining by FACS
Method in brief: (§4)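 Treated or untreated for 3, 6, 9 or 24 h at 100 µM, Hep G2 cells were trypsinized and stained 10 min with 5 µg/mL PI. Argon laser excitation at 488 nm, emission >580 nm, ≥10 000 cells counted. Cells were classed as intact or membrane-damaged after gating out debris. At least three runs; a representative run is shown.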

[14] = system: HepG2; test: Cell cycle arrest in human HepG2 cells assessed as accumulation at G1 phase at 100 uM after 24 hrs using propidium iodide staining by FACS; method in brief: as §1
[15] = system: HepG2; test: Cell cycle arrest in human HepG2 cells assessed as accumulation at S phase at 75 uM after 24 hrs using propidium iodide staining by FACS; method in brief: as §1
[16] = system: HepG2; test: Induction of apoptosis in human HepG2 cells assessed as cellular membrane damage at 100 uM after 9 hrs using propidium iodide staining by FACS; method in brief: as §4
[17] = system: HepG2; test: Cell cycle arrest in human HepG2 cells assessed as accumulation at S phase at 25 uM after 24 hrs using propidium iodide staining by FACS; method in brief: as §1
[18] = system: HepG2; test: Cell cycle arrest in human HepG2 cells assessed as accumulation at G1 phase at 50 uM after 24 hrs using propidium iodide staining by FACS; method in brief: as §1
[19] = system: HepG2; test: Cell cycle arrest in human HepG2 cells assessed as accumulation at G2M phase at 50 uM after 24 hrs using propidium iodide staining by FACS; method in brief: as §1
[20] = system: HepG2; test: Effect on morphology in human HepG2 cells assessed as low cellular shape change at 100 uM after 3 hrs by FACS; method in brief: as §2
[21] = system: HepG2; test: Cell cycle arrest in human HepG2 cells assessed as accumulation at G2M phase at 100 uM after 24 hrs using propidium iodide staining by FACS; method in brief: as §1
[22] = system: HepG2; test: Induction of early apoptosis in human HepG2 cells assessed as number of cells with decreased mitochondrial transmembrane potential at 100 uM after 6 hrs using rhodamine 123 staining by FACS; method in brief: as §3
[23] = system: HepG2; test: Induction of apoptosis in human HepG2 cells assessed as cellular membrane damage at 100 uM after 24 hrs using propidium iodide staining by FACS; method in brief: as §4
[24] = system: HepG2; test: Induction of apoptosis in human HepG2 cells assessed as cellular membrane damage at 100 uM after 6 hrs using propidium iodide staining by FACS; method in brief: as §4
[25] = system: HepG2; test: Induction of early apoptosis in human HepG2 cells assessed as number of cells with decreased mitochondrial transmembrane potential at 100 uM after 3 hrs using rhodamine 123 staining by FACS; method in brief: as §3
[26] = system: HepG2; test: Induction of early apoptosis in human HepG2 cells assessed as number of cells with decreased mitochondrial transmembrane potential at 100 uM after 24 hrs using rhodamine 123 staining by FACS; method in brief: as §3
[27] = system: HepG2; test: Cell cycle arrest in human HepG2 cells assessed as accumulation at subG1 phase at 75 uM after 24 hrs using propidium iodide staining by FACS; method in brief: as §1
[28] = system: HepG2; test: Cell cycle arrest in human HepG2 cells assessed as accumulation at G1 phase at 75 uM after 24 hrs using propidium iodide staining by FACS; method in brief: as §1

`CCCCCCCCCCCC[C@H](O)[C@@H]1CC[C@@H]([C@@H](O)CCCCCCC(O)CCCCC[C@@H](O)CC2=C[C@H](C)OC2=O)O1` (stereo partly drawn) [ANNOMONTACIN] gave an Activity [1] of 37.1%, an Activity [2] of 12.2% and an Activity [3] of 58.3%. The Activity [4] was 75.4%, the Activity [5] was 10.8% and the Flu intensity [6] was 213. The Activity [7] was 32.9%, the Activity [8] was 4.4% and the Activity [9] was 50.5%. It also gave an Activity [10] of 9.8%, an Activity [11] of 80.1% and an Activity [12] of 50.2%. For the same compound, the Activity [13] was 7.1%, the Activity [14] was 56.7% and the Activity [15] was 35.9%. The Activity [16] was 32.4%, the Activity [17] was 39.1% and the Activity [18] was 54.6%. It also gave an Activity [19] of 8.3%, an Activity [20] of 40.1% and an Activity [21] of 10.4%. The Flu intensity [22] was 241, the Activity [23] was 69.5% and the Activity [24] was 6.9%. It also gave a Flu intensity [25] of 367, a Flu intensity [26] of 75 and an Activity [27] of 50.7%. The Activity [28] was 54.3%.
